Assay results taken from ChEMBL document CHEMBL1141803, “Floratheasaponins A-C, acylated oleanane-type triterpene oligoglycosides with anti-hyperlipidemic activities from flowers of the tea plant (Camellia sinensis)” (2005).

How the values were obtained:
Assay type in all cases: functional
[1] = tested on: Mus musculus; assay: Antihyperlipidemic activity in olive oil-treated ddY mouse assessed as serum triglyceride level at 25 mg/kg, po after 2 hrs
Outline: (§1)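 Male ddY mice (25-30 g) kept at 23 ± 2 °C on standard chow, fasted 24-26 h with free access to water, conscious. Test sample given orally; olive oil (5 mL/kg, p.o.) given 30 min later. Blood drawn from the infraorbital venous plexus 2, 4 and 6 h after olive oil. Serum TG measured enzymatically (triglyceride E test). Means ± SEM, n = 5-12 per group.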

[2] = tested on: Mus musculus; assay: Antihyperlipidemic activity in olive oil-treated ddY mouse assessed as serum triglyceride level at 50 mg/kg, po after 2 hrs; outline: as §1
[3] = tested on: Mus musculus; assay: Antihyperlipidemic activity in olive oil-treated ddY mouse assessed as serum triglyceride level at 100 mg/kg, po after 2 hrs; outline: as §1
[4] = tested on: Mus musculus; assay: Antihyperlipidemic activity in olive oil-treated ddY mouse assessed as serum triglyceride level at 25 mg/kg, po after 4 hrs; outline: as §1
[5] = tested on: Mus musculus; assay: Antihyperlipidemic activity in olive oil-treated ddY mouse assessed as serum triglyceride level at 50 mg/kg, po after 4 hrs; outline: as §1
[6] = tested on: Mus musculus; assay: Antihyperlipidemic activity in olive oil-treated ddY mouse assessed as serum triglyceride level at 100 mg/kg, po after 4 hrs; outline: as §1
[7] = tested on: Mus musculus; assay: Antihyperlipidemic activity in olive oil-treated ddY mouse assessed as serum triglyceride level at 25 mg/kg, po after 6 hrs; outline: as §1
[8] = tested on: Mus musculus; assay: Antihyperlipidemic activity in olive oil-treated ddY mouse assessed as serum triglyceride level at 50 mg/kg, po after 6 hrs; outline: as §1
[9] = tested on: Mus musculus; assay: Antihyperlipidemic activity in olive oil-treated ddY mouse assessed as serum triglyceride level at 100 mg/kg, po after 6 hrs; outline: as §1
[10] = tested on: Mus musculus; assay: Antihyperlipidemic activity in olive oil-treated ddY mouse assessed as serum triglyceride level at 6.25 mg/kg, po after 2 hrs; outline: as §1
[11] = tested on: Mus musculus; assay: Antihyperlipidemic activity in olive oil-treated ddY mouse assessed as serum triglyceride level at 12.5 mg/kg, po after 2 hrs; outline: as §1
[12] = tested on: Mus musculus; assay: Antihyperlipidemic activity in olive oil-treated ddY mouse assessed as serum triglyceride level at 6.25 mg/kg, po after 4 hrs; outline: as §1
[13] = tested on: Mus musculus; assay: Antihyperlipidemic activity in olive oil-treated ddY mouse assessed as serum triglyceride level at 12.5 mg/kg, po after 4 hrs; outline: as §1
[14] = tested on: Mus musculus; assay: Antihyperlipidemic activity in olive oil-treated ddY mouse assessed as serum triglyceride level at 6.25 mg/kg, po after 6 hrs; outline: as §1
[15] = tested on: Mus musculus; assay: Antihyperlipidemic activity in olive oil-treated ddY mouse assessed as serum triglyceride level at 12.5 mg/kg, po after 6 hrs; outline: as §1
[16] = tested on: Mus musculus; assay: Antihyperlipidemic activity in olive oil-treated ddY mouse assessed as serum triglyceride level at 125 mg/kg, po after 2 hrs; outline: as §1
[17] = tested on: Mus musculus; assay: Antihyperlipidemic activity in olive oil-treated ddY mouse assessed as serum triglyceride level at 250 mg/kg, po after 2 hrs; outline: as §1
[18] = tested on: Mus musculus; assay: Antihyperlipidemic activity in olive oil-treated ddY mouse assessed as serum triglyceride level at 500 mg/kg, po after 2 hrs; outline: as §1
[19] = tested on: Mus musculus; assay: Antihyperlipidemic activity in olive oil-treated ddY mouse assessed as serum triglyceride level at 125 mg/kg, po after 4 hrs; outline: as §1
[20] = tested on: Mus musculus; assay: Antihyperlipidemic activity in olive oil-treated ddY mouse assessed as serum triglyceride level at 250 mg/kg, po after 4 hrs; outline: as §1
[21] = tested on: Mus musculus; assay: Antihyperlipidemic activity in olive oil-treated ddY mouse assessed as serum triglyceride level at 500 mg/kg, po after 4 hrs; outline: as §1
[22] = tested on: Mus musculus; assay: Antihyperlipidemic activity in olive oil-treated ddY mouse assessed as serum triglyceride level at 125 mg/kg, po after 6 hrs; outline: as §1
[23] = tested on: Mus musculus; assay: Antihyperlipidemic activity in olive oil-treated ddY mouse assessed as serum triglyceride level at 250 mg/kg, po after 6 hrs; outline: as §1
[24] = tested on: Mus musculus; assay: Antihyperlipidemic activity in olive oil-treated ddY mouse assessed as serum triglyceride level at 500 mg/kg, po after 6 hrs; outline: as §1

| Structure (SMILES) | Activity [1] [mg/dL] | Activity [2] [mg/dL] | Activity [3] [mg/dL] | Activity [4] [mg/dL] | Activity [5] [mg/dL] | Activity [6] [mg/dL] | Activity [7] [mg/dL] | Activity [8] [mg/dL] | Activity [9] [mg/dL] | also measured |
| --- | --- | --- | --- | --- | --- | --- | --- | --- | --- | --- |
| C/C=C\C(=O)O[C@H]1[C@H](OC(C)=O)[C@]2(CO)[C@H](O)C[C@]3(C)C(=CC[C@@H]4[C@@]5(C)CC[C@H](O[C@@H]6O[C@H](C(=O)O)[C@@H](O)[C@H](O[C@@H]7OC[C@H](O)[C@H](O)[C@H]7O[C@@H]7OC[C@@H](O)[C@H](O)[C@H]7O)[C@H]6O[C@@H]6O[C@H](CO)[C@H](O)[C@H](O)[C@H]6O)C(C)(C)C5CC[C@]43C)[C@@H]2CC1(C)C (stereo partly drawn) [FLORATHEASAPONIN A] | 411 | 387.4 | 158.3 | 251.8 | 392.9 | 242 | 135.7 | 256.8 | 322.3 |  |
| CCCCCCCCCCC[C@@H](C[C@@H]1OC(=O)[C@H]1CCCCCC)OC(=O)[C@H](CC(C)C)NC=O [ORLISTAT] | 158.9 |  |  | 132.2 |  |  | 140.1 |  |  | Activity [10]: 266.4 mg/dL; Activity [11]: 187.9 mg/dL; Activity [12]: 179.3 mg/dL; Activity [13]: 176 mg/dL; Activity [14]: 155.6 mg/dL; Activity [15]: 189.7 mg/dL |
| CC1(C)C[C@H]2C3=CC[C@@H]4[C@@]5(C)CC[C@H](O[C@@H]6O[C@H](C(=O)O)[C@@H](O)[C@H](O[C@@H]7OC[C@H](O)[C@H](O)[C@H]7O[C@@H]7OC[C@@H](O)[C@H](O)[C@H]7O)[C@H]6O[C@@H]6O[C@H](CO)[C@H](O)[C@H](O)[C@H]6O)[C@@](C)(C=O)C5CC[C@@]4(C)[C@]3(C)C[C@@H](O)[C@@]2(CO)[C@@H](O)[C@@H]1O (stereo partly drawn) |  | 468.7 | 440.8 |  | 410.5 | 363.2 |  | 332.3 | 314.3 |  |
| CCOC(=O)C(C)(C)Oc1ccc(Cl)cc1 [CLOFIBRATE] |  |  |  |  |  |  |  |  |  | Activity [16]: 377.5 mg/dL; Activity [17]: 441.2 mg/dL; Activity [18]: 318.2 mg/dL; Activity [19]: 295 mg/dL; Activity [20]: 340.5 mg/dL; Activity [21]: 239.7 mg/dL; Activity [22]: 333.4 mg/dL; Activity [23]: 443.3 mg/dL; Activity [24]: 373.5 mg/dL |
| C/C=C\C(=O)O[C@H]1[C@H](O)[C@]2(COC(C)=O)[C@H](O)C[C@]3(C)C(=CC[C@@H]4[C@@]5(C)CC[C@H](O[C@@H]6O[C@H](C(=O)O)[C@@H](O)[C@H](O[C@@H]7OC[C@H](O)[C@H](O)[C@H]7O[C@@H]7OC[C@@H](O)[C@H](O)[C@H]7O)[C@H]6O[C@@H]6O[C@H](CO)[C@H](O)[C@H](O)[C@H]6O)[C@@](C)(C=O)C5CC[C@]43C)[C@@H]2CC1(C)C (stereo partly drawn) [THEASAPONIN E2] |  | 552.9 | 509.4 |  | 507.5 | 507 |  | 361.3 | 396.4 |  |
| C/C=C\C(=O)O[C@H]1[C@H](OC(C)=O)[C@]2(CO)[C@H](O)C[C@]3(C)C(=CC[C@@H]4[C@@]5(C)CC[C@H](O[C@@H]6O[C@H](C(=O)O)[C@@H](O)[C@H](O[C@@H]7OC[C@H](O)[C@H](O)[C@H]7O[C@@H]7OC[C@@H](O)[C@H](O)[C@H]7O)[C@H]6O[C@@H]6O[C@H](CO)[C@H](O)[C@H](O)[C@H]6O)[C@@](C)(C=O)C5CC[C@]43C)[C@@H]2CC1(C)C (stereo partly drawn) [THEASAPONIN E1] | 578.5 | 373.9 | 342.3 | 430.7 | 312.2 | 389.5 | 233.9 | 267.2 | 294.9 |  |
